High-throughput results deposited in PubChem BioAssay by several laboratories.
In the library only some 2.3% were active in any assay of this set; here they are far more common.
CHT allo act = allosteric activators of human choline transporter CHT. Q9GZV3. CHT-expressing cells, membrane potential dye, choline EC20; active compounds read high; LV-AA mutant CHT in HEK293 cells. B-score at 10 µM. hit rate 0.49% among 310,000. AID 488977;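 active = initial fluorescence not abnormally high and integrated response B-score, plate-corrected, over 3 SD above library mean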
NR2E3 ag-1 = activates human photoreceptor nuclear receptor NR2E3 | Q9Y5X4 | GST-NR2E3/biotin-RetCOR TR-FRET, 1536-well | inhibition of corepressor binding, % at 4.78 µM | hit rate 0.12% among 320,000 | AID 2300;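 active = percent inhibition above the cutoff of mean plus 3 SD of all tested compounds, set per screening campaign, cut at about 20% in these data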;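 note: 0% = DMSO wells and 100% = biotin wells as full block of FRET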
Target sequence (Q9Y5X4 whole entry, looked up): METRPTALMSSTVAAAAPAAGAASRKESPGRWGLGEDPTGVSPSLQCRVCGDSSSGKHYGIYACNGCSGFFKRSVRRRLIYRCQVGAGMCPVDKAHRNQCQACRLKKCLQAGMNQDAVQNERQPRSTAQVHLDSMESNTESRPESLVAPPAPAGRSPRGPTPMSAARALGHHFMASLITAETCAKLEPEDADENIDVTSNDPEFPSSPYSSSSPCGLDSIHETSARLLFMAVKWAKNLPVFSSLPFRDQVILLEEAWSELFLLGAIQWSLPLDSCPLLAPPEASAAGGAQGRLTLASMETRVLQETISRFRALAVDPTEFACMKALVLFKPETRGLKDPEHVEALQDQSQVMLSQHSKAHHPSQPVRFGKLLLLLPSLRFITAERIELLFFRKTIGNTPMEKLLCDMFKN
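System: GST-NR2E3 and biotin-RetCOR proteins; probe or stimulus: 7 nM biotin-RetCOR; doses: compound at 4.8 µM, single dose; schedule: Compound–protein incubation for 5 h at 4 °C; detection: time-resolved FRET; read-out: percent inhibition; controls: biotin wells as high control, 0.6% DMSO wells as low control; format: 1536-well plates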
CHT inh = inhibitors of human choline transporter CHT | Q9GZV3 | hit rate 0.86% among 310,000 | CHT-expressing cells, membrane potential dye, choline response; active compounds read low | B-score at 10 µM;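 active = B-score over 3 SD under the library average, and starting fluorescence ratio not unusually high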;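 note: choline stimulus applied at its EC90 after an EC20 pre-addition; B-score computed on integrated fluorescence ratio after choline addition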
GalR3 antagonist = human GalR3 antagonism; O60755; HEK293 GalR3-CNG cAMP membrane potential fluorescence; galR3 body fused to GalR1 C-terminus; inhibition, % at 3 µM; hit rate 0.44% among 360,000;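 active = inhibition above the screen-wide average plus 3 SD, cut at about 13% in these data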;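 note: forskolin and galanin both at EC90 stimulate the cells; cAMP rise reported by CNG channel membrane potential dye signal; 0% = forskolin plus galanin with DMSO and 100% = forskolin alone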
NR2F2 inh = blocks human COUP-TFII nuclear receptor | hit rate 0.7% among 370,000 | inhibition, % at 8.6 µM | HEK293T NGFI-A luciferase reporter, luminescence | P24468;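 active = inhibition above a per-plate cutoff, mean inhibition of test wells between control levels plus 3 SD, cut at about 38% in these data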;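 note: cells cotransfected with COUP-TFII expression vector driving the NGFI-A reporter; 0% = median of COUP-TF2 test wells and 100% = reporter-only cells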
NR2E3 ag-2 = human photoreceptor-specific nuclear receptor agonism; hit rate 0.35% among 360,000; CHO-S Gal4-NCOR/VP16-NR2E3 two-hybrid, luciferase; AID 602229; Q9Y5X4; inhibition of corepressor binding, % at 3.98 µM;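 active = inhibition above the mean of all tested compounds plus 3 SD, cut at about 70% in these data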;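 note: 0% = DMSO with NR2E3 transfected cells and 100% = cells lacking NR2E3 construct; higher means lower luciferase signal from less NR2E3 corepressor binding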
An asterisk follows results filed as active; i = inactive; / = no result given.

SMILES	CHT allo act	NR2E3 ag-1	CHT inh	GalR3 antagonist	NR2F2 inh	NR2E3 ag-2
O=c1c2cc(Cl)ccc2nc(-c2ccc(Cl)c(Cl)c2)n1O	i	2	-7*	-2	-13	-50
CSc1ccc(C(=O)NCC2CCN(C(=O)C(=O)c3cc4ccccc4o3)CC2)cc1	/	/	/	2	-2	/
Cc1cc(C(=O)CSc2nnc(-c3ccccc3)n2Cc2ccc3c(c2)OCO3)c(C)n1C	i	0	i	-4	5	-10
CCS(=O)(=O)c1ncc(Cl)c(C(=O)Nc2ccc(S(=O)(=O)N3CCCC(C)C3)cc2)n1 (stereo not given)	i	0	i	-6	4	-15
CCOc1ccc(/C=C/C2=NNC(=O)CC2)cc1	i	-6	i	1	-36	-55
CCCCOCCCNC(=O)C[C@H]1C(=O)N(CCCOC)C2=CCCCC[C@]21C(=O)OC	/	/	/	/	11	/
COc1ccc(NC(=O)Nc2ccc(OCc3ccccc3)cc2)cn1	i	/	i	-8	11	13
COC(=O)Cc1ccc(NC(=S)NCCCN2CCOCC2)cc1	i	-3	-6.8*	0	-4	19
N=c1c(C(=O)NC2CCCCC2)cc2c(=O)n3ccccc3nc2n1CCc1ccccc1	7.3*	0	i	-4	-18	-8
COc1cc2c(cc1OC)C(Cc1ccccc1[N+](=O)[O-])=NCC2	/	/	/	-5	2	-10
NCCCn1c(C(=O)c2cc(Cl)c(N)c(Cl)c2)c2ccc([N+](=O)[O-])cc2[n+]1[O-]	i	4	-5.5*	-6	-23	32
COc1ccccc1C(CCNCc1ccc(N(C)C)cc1)c1ccc(OC(C)C)cc1 (stereo not given)	8.7*	1	i	-11	-1	11
NC(N)=N/N=C/c1ccc(Cl)cc1Cl	i	3	-7.9*	-8	7	-25
CCOC(=O)/C(=N\Nc1ccc(Br)cc1)N1CC(C)OC(C)C1 (stereo not given)	i	0	i	/	/	77*
Cn1c(COc2ccccc2)nnc1SCC(=O)Nc1ccc(OCc2ccccc2)cc1	/	/	/	/	-13	/
COc1ccc2c(c1)C(SCC(=O)NCCc1ccccc1)CC(C)(C)O2 (stereo not given)	i	4	-6.4*	1	-2	-22
CC(=O)n1cc(-c2ccncc2)c2ccccc21	6.5*	5	i	-4	-1	-5
C=CCSc1nc(O)c(CC)c(=O)n1C(C)CC (stereo not given)	i	-3	i	7	-2	-1
CCOC(=O)c1c(C)[nH]c2cc(Br)c(OC)cc12	i	1	i	-6	-23	-17
N#Cc1c(-c2ccc(Cl)cc2)n(O)c2ccccc12	/	/	/	/	/	98*
Cc1ccccc1CS(=O)(=O)Cc1ccc(C(=O)Nc2ccc(F)cc2F)o1	/	/	/	/	9	/
Cc1[nH]n(-c2ccccc2)c(=O)c1C(c1ccc(O)c([N+](=O)[O-])c1)c1c(C)[nH]n(-c2ccccc2)c1=O	i	-2	-6.1*	-3	-2	-20
CCCC1CC(C)(/C(C)=N\NC(N)=S)OC1=O (stereo not given)	i	1	-9.3*	0	-5	5
COC(=O)C1CN(Cc2cn(CCOC(C)=O)nn2)CCS(=O)(=O)N1Cc1ccc(OC)cc1 (stereo not given)	/	/	/	/	-9	/
O=c1c2c(n3nnnc3n1-c1ccccc1)-c1ccccc1CC21CCCC1	i	2	i	14*	-5	4
CCN(C(=O)CSc1nnc(-c2cccnc2)n1Cc1ccco1)c1ccccc1	/	/	/	/	0	/
COc1ccc(C=O)cc1-c1cc(C(C)=O)c2n(c1=O)CCC2	/	/	/	/	-11	/
CC(C)CNC(=O)OCc1cn(Cc2ccc(F)c(F)c2)nn1	/	/	/	/	-15	/
